Reference: ChEMBL document CHEMBL4038305, “Benzoxaborole Antimalarial Agents. Part 5. Lead Optimization of Novel Amide Pyrazinyloxy Benzoxaboroles and Identification of a Preclinical Candidate” (J Med Chem, 2017)
pIC50: −log10 of the molar value.

Legend:
[1] = system: Lymphocyte; assay: Genotoxicity in human lymphocytes assessed as replication index at 160 ug/mL after 28 hrs in absence of rat liver S9 fraction by micronucleus assay relative to control; assay type: toxicity, cell-based
In short: (§1)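 Human lymphocytes exposed for 3 h with or without rat liver S9, or 28 h without S9, with 1% DMSO as vehicle control. Replication index = (binucleated + 2 × multinucleated cells)/total cells. Cytotoxicity (%) = 100 − (RI treated/RI vehicle) × 100.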

[2] = system: Lymphocyte; assay: Genotoxicity in human lymphocytes assessed as replication index at 160 ug/mL after 3 hrs in presence of rat liver S9 fraction by micronucleus assay relative to control; assay type: toxicity, cell-based; conditions: s9, 3 h; in short: as §1
[3] = system: Salmonella typhimurium; assay: Genotoxicity in Salmonella typhimurium TA1535 assessed as number of revertants per plate at 5000 ug/plate in absence of rat liver S9 fraction by Ames test (reference value: 10 +/- 3); assay type: toxicity; conditions: salmonella enterica subsp. enterica serovar typhimurium
[4] = system: Lymphocyte; assay: Genotoxicity in human lymphocytes assessed as replication index at 160 ug/mL after 3 hrs in absence of rat liver S9 fraction by micronucleus assay relative to control; assay type: toxicity, cell-based; in short: as §1
[5] = system: Salmonella typhimurium; assay: Genotoxicity in Salmonella typhimurium TA100 assessed as number of revertants per plate at 5000 ug/plate in presence of rat liver S9 fraction by Ames test (reference value: 141 +/- 1); assay type: toxicity; conditions: salmonella enterica subsp. enterica serovar typhimurium
[6] = system: Plasmodium falciparum; assay: Antimalarial activity against Plasmodium falciparum Dd2 infected in human erythrocytes assessed as reduction in [3H]-hypoxanthine incorporation preincubated for 24 hrs followed by [3H]-hypoxanthine addition measured after 24 hrs by scintillation counting method; assay type: functional, cell-based
[7] = AUC (0 to infinity) in Sprague-Dawley rat at 5 mg/kg, po via gavage by HPLC/MS analysis; assay type: ADME, organism-based; design: dose 5 mg/kg, route oral, time infinity; conditions: in vivo
[8] = Cmax in Sprague-Dawley rat plasma at 5 mg/kg, po via gavage by HPLC/MS analysis; assay type: ADME, organism-based; design: dose 5 mg/kg, route oral
In short: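 Female CD-1 mice, male SD rats and beagle dogs received 5 mg/kg either iv or by oral gavage. Vehicle was PEG 300/propylene glycol/water (55/25/20, pH 6). Blood was sampled and drug measured by HPLC-MS/MS.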

[9] = system: Salmonella typhimurium; assay: Genotoxicity in Salmonella typhimurium TA1535 assessed as number of revertants per plate at 150 ug/plate in presence of rat liver S9 fraction by Ames test (reference value: 10); assay type: toxicity; conditions: salmonella enterica subsp. enterica serovar typhimurium
[10] = system: Salmonella typhimurium; assay: Genotoxicity in Salmonella typhimurium TA100 assessed as number of revertants per plate at 5000 ug/plate in absence of rat liver S9 fraction by Ames test (reference value: 154 +/- 9); assay type: toxicity; conditions: salmonella enterica subsp. enterica serovar typhimurium
[11] = system: Salmonella typhimurium; assay: Genotoxicity in Salmonella typhimurium TA98 assessed as number of revertants per plate at 1500 ug/plate in presence of rat liver S9 fraction by Ames test (reference value: 19 +/- 8); assay type: toxicity; conditions: salmonella enterica subsp. enterica serovar typhimurium
[12] = system: Salmonella typhimurium; assay: Genotoxicity in Salmonella typhimurium TA1535 assessed as number of revertants per plate at 1500 ug/plate in absence of rat liver S9 fraction by Ames test (reference value: 10 +/- 3); assay type: toxicity; conditions: salmonella enterica subsp. enterica serovar typhimurium
[13] = system: Lymphocyte; assay: Genotoxicity in human lymphocytes assessed as replication index at 355.15 ug/mL after 28 hrs in absence of rat liver S9 fraction by micronucleus assay relative to control; assay type: toxicity, cell-based; in short: as §1
[14] = system: Salmonella typhimurium; assay: Genotoxicity in Salmonella typhimurium TA1537 assessed as number of revertants per plate at 500 ug/plate in absence of rat liver S9 fraction by Ames test (reference value: 19 +/- 9); assay type: toxicity; conditions: salmonella enterica subsp. enterica serovar typhimurium
[15] = system: Escherichia coli; assay: Genotoxicity in Escherichia coli WP2uvrA assessed as number of revertants per plate at 1500 ug/plate in absence of rat liver S9 fraction by Ames test (reference value: 45 +/- 9); assay type: toxicity
[16] = system: Salmonella typhimurium; assay: Genotoxicity in Salmonella typhimurium TA1535 assessed as number of revertants per plate at 15 ug/plate in presence of rat liver S9 fraction by Ames test (reference value: 10); assay type: toxicity; conditions: salmonella enterica subsp. enterica serovar typhimurium
[17] = system: Rattus norvegicus; assay: Genotoxicity in rat assessed as micronucleated polychromatic erythrocytes in bone marrow at 2000 mg/kg administered via oral gavage measured after 48 hrs post dose by micronucleus assay (reference value: 0.10 +/- 0.01%); assay type: toxicity, organism-based; conditions: in vivo
[18] = system: Plasmodium falciparum; assay: Antimalarial activity against intraerythrocytic stage of Plasmodium falciparum assessed as time required for maximal killing effect at 30 times IC50 preincubated for 24 hrs followed by [3H]-hypoxanthine addition measured after 24 hrs by scintillation counting method; assay type: functional
In short: (§2)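 In vitro P. falciparum parasite reduction ratio assay run at 10×, 30× and 100× IC50. Derived parameters: lag phase (time to maximal killing), PRR (parasites killed per life cycle) and PCT99.9% (time to clear 99.9% of the initial parasite population).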

[19] = system: Escherichia coli; assay: Genotoxicity in Escherichia coli WP2uvrA assessed as number of revertants per plate at 500 ug/plate in presence of rat liver S9 fraction by Ames test (reference value: 42 +/- 6); assay type: toxicity
[20] = system: Rattus norvegicus; assay: Genotoxicity in rat assessed as change in polychromatic erythrocytes in bone marrow at 2000 mg/kg administered via oral gavage measured after 48 hrs post dose by micronucleus assay relative to control; assay type: toxicity, organism-based; conditions: in vivo
[21] = system: Plasmodium falciparum; assay: Antimalarial activity against intraerythrocytic stage of Plasmodium falciparum assessed as time required for maximal killing effect at 100 times IC50 preincubated for 24 hrs followed by [3H]-hypoxanthine addition measured after 24 hrs by scintillation counting method; assay type: functional; in short: as §2
[22] = system: Lymphocyte; assay: Genotoxicity in human lymphocytes assessed as increase in frequency of micronucleated cells at 80 ug/mL after 3 hrs in absence of rat liver S9 fraction by micronucleus assay (reference value: 0.99%); assay type: toxicity, cell-based
[23] = system: Salmonella typhimurium; assay: Genotoxicity in Salmonella typhimurium TA100 assessed as number of revertants per plate at 50 ug/plate in absence of rat liver S9 fraction by Ames test (reference value: 154 +/- 9); assay type: toxicity; conditions: salmonella enterica subsp. enterica serovar typhimurium
[24] = system: Escherichia coli; assay: Genotoxicity in Escherichia coli WP2uvrA assessed as number of revertants per plate at 15 ug/plate in presence of rat liver S9 fraction by Ames test (reference value: 42 +/- 6); assay type: toxicity
[25] = system: Plasmodium falciparum; assay: Antimalarial activity against Plasmodium falciparum K1 infected in human erythrocytes assessed as reduction in [3H]-hypoxanthine incorporation preincubated for 24 hrs followed by [3H]-hypoxanthine addition measured after 24 hrs by scintillation counting method; assay type: functional, cell-based
[26] = system: Plasmodium falciparum; assay: Antimalarial activity against intraerythrocytic stage of Plasmodium falciparum assessed as parasite reduction ratio at 30 times IC50 preincubated for 24 hrs followed by [3H]-hypoxanthine addition measured after 24 hrs by scintillation counting method; assay type: functional; in short: as §2
[27] = system: Salmonella typhimurium; assay: Genotoxicity in Salmonella typhimurium TA98 assessed as number of revertants per plate at 50 ug/plate in absence of rat liver S9 fraction by Ames test (reference value: 14 +/- 6); assay type: toxicity; conditions: salmonella enterica subsp. enterica serovar typhimurium
[28] = system: Escherichia coli; assay: Genotoxicity in Escherichia coli WP2uvrA assessed as number of revertants per plate at 5 ug/plate in presence of rat liver S9 fraction by Ames test (reference value: 42 +/- 6); assay type: toxicity
[29] = system: Plasmodium berghei; assay: Antimalarial activity against Plasmodium berghei infected in Swiss Webster mouse assessed as mouse survival rate at 11 mg/kg administered once daily via oral gavage for 4 consecutive days beginning 1 hr after infection measured on day 11 post infection relative to control; assay type: functional
In short: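 Mice given an intraperitoneal injection of P. berghei-infected erythrocytes taken from a previously infected animal. Oral dosing once daily for 4 consecutive days, starting 1 h after infection. Vehicle: polyethylene glycol 300/propylene glycol/water (weight ratio 55/25/20). Percent survival recorded daily from day 4 to day 20. Chloroquine 30 mg/kg and vehicle-only groups served as controls.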

Cc1c(Oc2cnc(C(=O)N3CC(C)(O)C3)cn2)ccc2c1B(O)OC2 showed an Activity [1] of 13%, an Activity [2] of 8% and an Activity [3] of 4. It also gave an Activity [4] of 2%, an Activity [5] of 31 and a pIC50 [6] of 7.28. It also gave an AUC(0-inf) [7] of 20800 ng·h/mL, a Cmax [8] of 1700 ng/mL and an Activity [9] of 15. The Activity [10] was 20, the Activity [11] was 15 and the Activity [12] was 7. It also gave an Activity [13] of 33%, an Activity [14] of 14 and an Activity [15] of 33. The Activity [16] was 12, the Activity [17] was 0.1% and the Time [18] was 0 h. It also gave an Activity [19] of 35, an Activity [20] of -12% and a Time [21] of 0 h. For the same compound, the Activity [22] was 0.81%, the Activity [23] was 132 and the Activity [24] was 50. The pIC50 [25] was 7.21, the “log(ratio)” value [26] was 4.9 and the Activity [27] was 14. The Activity [28] was 37.
With Cc1c(Oc2cnc(C(=O)N3CC(O)(C(C)C)C3)cn2)ccc2c1B(O)OC2 the survival at 11 mg/kg [29] was 20%.
